pIC50: −log10 of the molar value.

Series [1] in a line: Partition coefficient was measured by the shake flask method at pH 7.4. Type of series: physicochemical. As to conditions: octanol/water. In short, it runs like this: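 Log P determined by shake-flask partitioning at pH 7.4.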
In series [2] the target is T1, Sterol O-acyltransferase 1 (Rattus norvegicus, UniProt O70536).
T1 sequence (O70536 whole entry): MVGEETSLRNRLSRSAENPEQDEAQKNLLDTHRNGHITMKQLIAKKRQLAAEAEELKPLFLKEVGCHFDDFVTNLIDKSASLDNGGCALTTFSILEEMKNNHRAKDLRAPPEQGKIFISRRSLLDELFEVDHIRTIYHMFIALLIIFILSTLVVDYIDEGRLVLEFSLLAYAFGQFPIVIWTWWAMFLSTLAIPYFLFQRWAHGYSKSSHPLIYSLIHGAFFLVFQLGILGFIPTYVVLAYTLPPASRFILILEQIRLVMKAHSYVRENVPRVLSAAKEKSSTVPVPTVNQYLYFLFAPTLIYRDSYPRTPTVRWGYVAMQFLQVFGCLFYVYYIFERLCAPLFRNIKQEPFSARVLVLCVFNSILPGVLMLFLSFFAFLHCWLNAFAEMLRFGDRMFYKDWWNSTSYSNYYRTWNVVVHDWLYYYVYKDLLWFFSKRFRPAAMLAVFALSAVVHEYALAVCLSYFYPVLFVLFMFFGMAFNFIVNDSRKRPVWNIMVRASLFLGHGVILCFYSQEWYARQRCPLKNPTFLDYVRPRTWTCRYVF
Nature of the series: Compound was evaluated for the Acyl coenzyme A:cholesterol acyltransferase inhibition using microsomes isolated from the livers of cholesterol fed rats. Also on record: species or system Liver. In short, it runs like this: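 Liver microsomes prepared from cholesterol-fed rats used as ACAT source. IC50 determined from four drug concentrations per assay, in four separate assays, and reported as the mean.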

Another series relates to Caco-2. Kind of series: Activity of compound in an intestine model using Caco-2 cells. As to conditions: Homo sapiens, Caco-2, Intestine. Type of series: functional, cell-based. In short, it runs like this:
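CaCo-2 intestinal cells incubated with radiolabeled oleic acid in the presence of test agent; ACAT activity in intact cells read as oleate incorporation into cholesteryl esters, with triglyceride and phospholipid incorporation also followed up to 100 µM. IC50 averaged over three separate experiments.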

Series [3] concerns Rattus norvegicus. Nature of the series: […] activity in rats at a dose of 1 mg/kg of compound was determined. It is filed as functional. In short, it runs like this: (§1)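 Acute model in rats: one dose given, then ad libitum overnight feeding of chow supplemented with peanut oil (5.5%), cholesterol (1.5%) and cholic acid (0.5%). Plasma cholesterol measured; n = 5/group; mean ± SEM; percent change relative to PCC-fed controls. ED50 is the dose that lowers plasma cholesterol by 50%.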

For series [4], the system named is Rattus norvegicus. Nature of the series: […] activity in rats at a dose of 10 mg/kg was determined. It is filed as functional. In short, it runs like this:
as §1

For series [5], the system named is Rattus norvegicus. Nature of the series: […] activity in rats at a dose of 3 mg/kg of compound was determined. It is filed as functional. In short, it runs like this: as §1
Series [6] deals with Rattus norvegicus. Nature of the series: […] activity in rats at a dose of 30 mg/kg was determined. Type of series: functional. In short, it runs like this: as §1
The subject of series [7] is Rattus norvegicus. Kind of series: Anti hypercholesterolemic activity in rats at a dose of 0.3 mg/kg of compound was determined. It is filed as functional. In short, it runs like this:
as §1

The species named for series [8] is Rattus norvegicus. Nature of the series: Dose required to lower the plasma cholesterol by 50% in rats was determined. Type of series: functional. In short, it runs like this:
as §1

Series [9] relates to Rattus norvegicus. Kind of series: Chronic effect on preestablished dyslipidemia in rats for HDL-C at 0.3 mg/kg of compound was determined. Type of series: functional. In short, it runs like this:
(§2)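 Plasma total cholesterol measured; HDL-C separated by dextran sulfate precipitation of whole plasma, nonHDL-C derived. n = 5/group, mean ± SEM, % change versus PCC-fed controls; chow-fed controls included.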

In series [10] the test system is Rattus norvegicus. Nature of the series: Chronic effect on preestablished dyslipidemia in rats for HDL-C at 10 […] of compound was determined. It is filed as functional. In short, it runs like this:
as §2

Series [11] relates to Rattus norvegicus. Nature of the series: Chronic effect on preestablished dyslipidemia in rats for HDL-C at 1 mg/kg of compound was determined. It is filed as functional. In short, it runs like this:
as §2

The subject of series [12] is Rattus norvegicus. Kind of series: Chronic effect on preestablished dyslipidemia in rats for HDL-C at 30 mg/kg of compound was determined. It is filed as functional. In short, it runs like this:
as §2

Series [13] concerns Rattus norvegicus. Nature of the series: Chronic effect on preestablished dyslipidemia in rats for HDL-C at 3 mg/kg of compound was determined. It is filed as functional. In short, it runs like this: as §2
Series [14] has as its system Rattus norvegicus. Kind of series: Chronic effect on preestablished dyslipidemia in rats for nonHDL-C at 0.3 mg/kg of compound was determined. It is filed as functional. In short, it runs like this:
as §2

Series [15] concerns Rattus norvegicus. Nature of the series: Chronic effect on preestablished dyslipidemia in rats for nonHDL-C at 10 mg/kg of compound was determined. Type of series: functional. In short, it runs like this: as §2
In series [16] the test system is Rattus norvegicus. Nature of the series: Chronic effect on preestablished dyslipidemia in rats for nonHDL-C at 1 mg/kg of compound was determined. Type of series: functional. In short, it runs like this: as §2
In series [17] the test system is Rattus norvegicus. Kind of series: Chronic effect on preestablished dyslipidemia in rats for nonHDL-C at 30 mg/kg of compound was determined. It is filed as functional. In short, it runs like this: as §2
Series [18] relates to Rattus norvegicus. Nature of the series: Chronic effect on preestablished dyslipidemia in rats for nonHDL-C at 3 mg/kg of compound was determined. Type of series: functional. In short, it runs like this: as §2
Series [19] deals with Rattus norvegicus. Kind of series: Chronic effect on preestablished dyslipidemia in rats for total cholesterol at 0.3 mg/kg of compound was determined. It is filed as functional. In short, it runs like this:
as §2

Series [20] deals with Rattus norvegicus. Nature of the series: Chronic effect on preestablished dyslipidemia in rats for total cholesterol at 1 mg/kg of compound was determined. It is filed as functional. In short, it runs like this: as §2
Series [21] has as its system Rattus norvegicus. Nature of the series: Chronic effect on preestablished dyslipidemia in rats for total cholesterol at 10 mg/kg of compound was determined. It is filed as functional. In short, it runs like this:
as §2

Series [22] concerns Rattus norvegicus. Kind of series: Chronic effect on preestablished dyslipidemia in rats for total cholesterol at 3 mg/kg of compound was determined. Type of series: functional. In short, it runs like this:
as §2

Series [23] has as its system Rattus norvegicus. Kind of series: Chronic effect on preestablished dyslipidemia in rats for total cholesterol at 30 mg/kg of compound was determined. It is filed as functional. In short, it runs like this:
as §2

Series [24] concerns the target T1, Sterol O-acyltransferase 1. Nature of the series: Compound was evaluated for the Acyl coenzyme A:cholesterol acyltransferase inhibition using microsomes isolated from the livers of cholesterol fed rats. Also noted: species or system Liver. In short, it runs like this:
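Liver microsomes from cholesterol-fed rats served as the ACAT source. IC50 was determined in four separate assays, each using four drug concentrations, and averaged.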

For series [25], the system named is Rattus norvegicus. Kind of series: […] activity in rats at a dose of 10 mg/kg of compound was determined. Type of series: functional. In short, it runs like this: as §1
The test system of series [26] is Rattus norvegicus. Nature of the series: […] activity in rats at a dose of 100 mg/kg of compound was determined. Type of series: functional. In short, it runs like this: as §1
Series [27] has as its system Rattus norvegicus. Kind of series: […] activity in rats at a dose of 30 mg/kg of compound was determined. It is filed as functional. In short, it runs like this:
as §1

Series [28] deals with Rattus norvegicus. Nature of the series: Chronic effect on preestablished dyslipidemia in rats for HDL-C at 100 mg/kg of compound was determined. Type of series: functional. In short, it runs like this:
as §2

Series [29] deals with Rattus norvegicus. Nature of the series: Chronic effect on preestablished dyslipidemia in rats for HDL-C at 10 mg/kg of compound was determined. Type of series: functional. In short, it runs like this:
as §2

Series [30] has as its system Rattus norvegicus. Kind of series: Chronic effect on preestablished dyslipidemia in rats for nonHDL-C at 100 mg/kg of compound was determined. Type of series: functional. In short, it runs like this: as §2
In series [31] the test system is Rattus norvegicus. Kind of series: Chronic effect on preestablished dyslipidemia in rats for total cholesterol at 100 mg/kg of compound was determined. Type of series: functional. In short, it runs like this:
as §2

For orientation: logD means lipophilicity at a set pH, counting ionised and neutral species. What is called pIC50 is the negative decadic logarithm of the IC50, by convention in mol/L. A high value points to a small IC50. The ED50 is the midpoint of the dose-response relation. Read a low ED50 as an effect at a small dose. Molecule `CC(C)c1cccc(C(C)C)c1OC(=O)[N-]S(=O)(=O)Oc1c(C(C)C)cccc1C(C)C.[Na+]` registered a logD in series [1] of 2.98. Moreover, the pIC50 was 5.28 in [2] and 6.03 in the series on Caco-2. Moreover, the Activity came out at 98 in the series on Rattus norvegicus [3]; 56 in the series with Rattus norvegicus [4]; 78 in the series on Rattus norvegicus [5]; 50 with Rattus norvegicus [6]; 142 with Rattus norvegicus [7]. In the series filed under Rattus norvegicus [8], this molecule displayed an ED50 of 1.8 mg/kg. Also, the Effect is 11 mg/dL in the series with Rattus norvegicus [9]; 52 mg/dL in the series on Rattus norvegicus [10]; 25 mg/dL in the series on Rattus norvegicus [11]; 44 mg/dL in the series with Rattus norvegicus [12]; 39 mg/dL in the series with Rattus norvegicus [13]; 192 mg/dL in the series on Rattus norvegicus [14]. Further, the Effect with Rattus norvegicus [15] is 59 mg/dL; in the series on Rattus norvegicus [16], 102 mg/dL; in the series with Rattus norvegicus [17] it was 47 mg/dL; with Rattus norvegicus [18], 53 mg/dL; in the series on Rattus norvegicus [19], 204 mg/dL; in the series on Rattus norvegicus [20], 127 mg/dL. Besides, the Effect in the series on Rattus norvegicus [21] turned out to be 111 mg/dL; in the series on Rattus norvegicus [22] it was 92 mg/dL; with Rattus norvegicus [23], 91 mg/dL.

Turning to `CCCCCCCN(CCCCCSc1nc(-c2ccccc2)c(-c2ccccc2)[nH]1)C(=O)Nc1ccc(F)cc1F` [LECIMIBIDE], the negative logarithm of the IC50 (pIC50) in series [24] is 7.74. The Activity with Rattus norvegicus [3] is recorded as 158; with Rattus norvegicus [25], 77; in the series with Rattus norvegicus [26], 79; with Rattus norvegicus [5], 122; in the series with Rattus norvegicus [27], 74. The molecule also registered a median effective dose (ED50) in the series listed under Rattus norvegicus [8] of 15.2 mg/kg. Besides, the Effect in the series on Rattus norvegicus [28] amounted to 32 mg/dL; with Rattus norvegicus [29], 18 mg/dL; in the series on Rattus norvegicus [11] it was 10 mg/dL; in the series on Rattus norvegicus [12], 21 mg/dL; with Rattus norvegicus [13], 14 mg/dL; in the series with Rattus norvegicus [30], 87 mg/dL. For the same molecule, the Effect in the series with Rattus norvegicus [15] is 135 mg/dL; in the series on Rattus norvegicus [16], 234 mg/dL; in the series on Rattus norvegicus [17] it was 98 mg/dL; with Rattus norvegicus [18], 203 mg/dL; in the series on Rattus norvegicus [20], 244 mg/dL; in the series with Rattus norvegicus [31], 119 mg/dL. Besides, the Effect in the series on Rattus norvegicus [21] was determined as 154 mg/dL; with Rattus norvegicus [22], 217 mg/dL; with Rattus norvegicus [23] it was 120 mg/dL.

(Values after ChEMBL document CHEMBL1127335, “Inhibitors of acyl-CoA: cholesterol O-acyl transferase (ACAT) as hypocholesterolemic agents. 6. The first water-soluble ACAT inhibitor with lipid-regulating activity” (J Med Chem, 1994).)
